These results are taken from ChEMBL document CHEMBL1148966, “Cytotoxic steroidal saponins from Polygonatum zanlanscianense” (J Nat Prod, 2004).

For this assay, the system named is HeLa. Briefly: Cytotoxicity against human HeLa cells after 72 hrs by MTT assay. The class given is functional, cell-based. Summed up: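 HeLa cells in 96-well microplates; viability by MTT colorimetric assay, optical density read at 570 nm on a plate reader; IC50 reported in µg/mL. Cisplatin run as positive control.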
On the technique in general: Formazan colour is commonly taken as a measure of viable cells.

Values after ≈ are worked out from the molar mass of the structure shown.

As to `C[C@@H]1O[C@@H](O[C@H]2[C@H](O)[C@@H](O)[C@H](O[C@H]3CC[C@@]4(C)C(=CC[C@H]5[C@@H]6C[C@@H]7O[C@]8(CC[C@@H](CO[C@@H]9O[C@H](CO)[C@@H](O)[C@H](O)[C@H]9O)CO8)[C@@H](C)[C@@H]7[C@@]6(C)CC[C@@H]54)C3)O[C@@H]2CO)[C@H](O)[C@H](O)[C@H]1O` [POLYGONATOSIDE D], the IC50 worked out at 5.83 µg/mL (≈ 6.47 µM).

In the case of `C[C@@H]1CC[C@@]2(OC1)O[C@H]1C[C@H]3[C@@H]4CC=C5C[C@@H](O[C@@H]6O[C@H](CO)[C@@H](O[C@@H]7OC[C@@H](O)[C@@H](O[C@@H]8O[C@@H](C)[C@H](O[C@@H]9O[C@@H](C)[C@H](O)[C@@H](O)[C@H]9O)[C@@H](O)[C@H]8O)[C@@H]7O)[C@H](O)[C@H]6O[C@@H]6O[C@@H](C)[C@H](O)[C@@H](O)[C@H]6O)CC[C@]5(C)[C@H]4CC[C@]3(C)[C@H]1[C@@H]2C` [PARISSAPONIN PB], the IC50 was determined as 3.14 µg/mL (≈ 2.74 µM). `C[C@@H]1CC[C@@]2(OC1)O[C@H]1C[C@H]3[C@@H]4CC=C5C[C@@H](O[C@@H]6O[C@H](CO)[C@@H](O)[C@H](O)[C@H]6O[C@@H]6O[C@@H](C)[C@H](O)[C@@H](O)[C@H]6O)CC[C@]5(C)[C@H]4CC[C@]3(C)[C@H]1[C@@H]2C` [OPHIOPOGONIN C] displayed an IC50 of 6.23 µg/mL (≈ 8.62 µM). In turn, `C[C@@H]1O[C@@H](O[C@H]2[C@H](O[C@H]3CC[C@@]4(C)C(=CC[C@H]5[C@@H]6C[C@@H]7O[C@]8(CC[C@@H](CO)CO8)[C@@H](C)[C@@H]7[C@@]6(C)CC[C@@H]54)C3)O[C@H](CO)[C@@H](O[C@@H]3O[C@@H](C)[C@H](O)[C@@H](O)[C@H]3O)[C@@H]2O)[C@H](O)[C@H](O)[C@H]1O` registered a 50% inhibitory concentration (IC50) of 3.62 µg/mL (≈ 4.09 µM). The value for `CC1=CC(=O)CC(C)(C)[C@H]1CC[C@@H](C)O[C@@H]1O[C@H](CO[C@@H]2O[C@H](CO)[C@@H](O)[C@H](O)[C@H]2O)[C@@H](O)[C@H](O)[C@H]1O` was 20.1 µg/mL (≈ 37.5 µM); that for `C[C@@H]1CC[C@@]2(OC1)O[C@H]1C[C@H]3[C@@H]4CC=C5C[C@@H](O[C@@H]6O[C@H](CO)[C@@H](O)[C@H](O[C@@H]7O[C@H](CO)[C@@H](O)[C@H](O)[C@H]7O)[C@H]6O[C@@H]6O[C@@H](C)[C@H](O)[C@@H](O)[C@H]6O)CC[C@]5(C)[C@H]4CC[C@]3(C)[C@H]1[C@@H]2C` [GRACILLIN] was 12.7 µg/mL (≈ 14.4 µM). `C[C@@H]1CC[C@@]2(OC1)O[C@H]1C[C@H]3[C@@H]4CC=C5C[C@@H](O[C@@H]6O[C@H](CO)[C@@H](O[C@@H]7OC[C@@H](O)[C@@H](O)[C@@H]7O)[C@H](O)[C@H]6O[C@@H]6O[C@@H](C)[C@H](O)[C@@H](O)[C@H]6O)CC[C@]5(C)[C@H]4CC[C@]3(C)[C@H]1[C@@H]2C`: inhibition was half-maximal at 14.6 µg/mL (≈ 17 µM) (IC50). In the case of `C[C@H]1O[C@@H](O[C@H]2CC[C@@]3(C)C(=CC[C@H]4[C@@H]5C[C@@H]6O[C@]7(CC[C@@H](CO[C@@H]8O[C@H](CO)[C@@H](O)[C@H](O)[C@H]8O)CO7)[C@@H](C)[C@@H]6[C@@]5(C)C(=O)C[C@@H]43)C2)[C@H](O)[C@@H](O)[C@H]1O[C@@H]1O[C@H](CO)[C@@H](O)[C@H](O)[C@H]1O` [POLYGONATOSIDE A], the IC50 turned out to be 5.06 µg/mL (≈ 5.53 µM). With `C[C@H]1[C@H]2[C@H](C[C@H]3[C@@H]4CC=C5C[C@@H](O[C@@H]6O[C@H](CO)[C@H](O[C@@H]7O[C@H](CO)[C@@H](O)[C@H](O)[C@H]7O)[C@H](O)[C@H]6O)CC[C@]5(C)[C@H]4CC(=O)[C@]23C)O[C@]12CC[C@@H](CO[C@@H]1O[C@H](CO)[C@@H](O)[C@H](O)[C@H]1O)CO2`, the IC50 was determined as 5.13 µg/mL (≈ 5.51 µM).

As for `C[C@H]1O[C@@H](O[C@H]2CC[C@@]3(C)C(=CC[C@H]4[C@@H]5C[C@@H]6O[C@@]7(OC[C@H](CO)C[C@@H]7O)[C@@H](C)[C@@H]6[C@@]5(C)C(=O)C[C@@H]43)C2)[C@H](O)[C@@H](O)[C@H]1O[C@@H]1O[C@H](CO)[C@@H](O)[C@H](O)[C@H]1O` [POLYGONATOSIDE C], the IC50 came to 7.45 µg/mL (≈ 9.69 µM).

For the compound `C[C@H]1[C@H]2[C@H](C[C@H]3[C@@H]4CC=C5C[C@@H](O[C@@H]6O[C@H](CO)[C@H](O[C@@H]7O[C@H](CO)[C@@H](O)[C@H](O)[C@H]7O[C@@H]7O[C@H](CO)[C@@H](O)[C@H](O)[C@H]7O)[C@H](O)[C@H]6O)CC[C@]5(C)[C@H]4CC[C@]23C)O[C@]12CC[C@@H](CO)CO2`, the IC50 is 5.24 µg/mL (≈ 5.71 µM).

As usually defined, the IC50 is the point on the concentration scale where inhibition reaches its midpoint.
